# Results from ChEMBL document CHEMBL5331087, “Targeted AURKA degradation: Towards new therapeutic agents for neuroblastoma” (Eur J Med Chem, 2023).
# Calls of active or inactive are those of the source. No cut-off for these calls is given here.
# What was measured:
# [1] = target: T1, Protein cereblon/Aurora kinase A (Homo sapiens) (UniProt O14965+Q96SW2); assay: PROTAC activity at AURKA/CRBN in human NGP cells assessed as AURKA degradation measured for 24 hrs by Western blot analysis; assay type: cell-based; conditions: dose 10-1000 nM
# SK-N-AS = assay: Antiproliferative activity against human SK-N-AS cells assessed as reduction in cell viability incubated for 48 hrs relative to control; assay type: functional
# How it was run: (§1)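 Cells grown in RPMI 1640 with 10% fetal calf serum, 2 mM L-glutamine and penicillin/streptomycin at 37 °C, 5% CO2. Seeded at 4500 (IMR-32) or 2100 (SK-N-AS) cells/well in 384-well plates and left to adhere overnight. Concentration range dispensed in triplicate. Confluence tracked by IncuCyte live-cell imaging, and 48h values normalized to DMSO. Absolute IC50 taken from a four-parameter variable-slope fit (n = 4).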
# IMR-32 = assay: Antiproliferative activity against human IMR-32 cells assessed as reduction in cell viability incubated for 48 hrs relative to control; assay type: functional; how it was run: as §1
# NGP [2] = assay: Induction of apoptosis in human NGP cells assessed as increase in caspase3/7 level at 1000 nM incubated for 24 hrs; assay type: functional, cell-based
# How it was run: (§2)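 NGP cells were seeded at 25,000 cells/well and allowed to adhere overnight. Compound was dispensed in triplicate with DMSO matched. At 24 h, cell-occupied area was imaged live, then a Caspase-Glo 3/7 assay was run using 50 µL reagent per well. Signal is expressed per cell-occupied area.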
# NGP [3] = assay: Induction of apoptosis in human NGP cells assessed as increase in caspase3/7 level at 10 nM incubated for 24 hrs; assay type: functional, cell-based; how it was run: as §2
# [4] = target: T2, N-myc proto-oncogene protein (Homo sapiens) (UniProt P04198); assay: Induction of MYCN degradation in human NGP cells incubated for 24 hrs by immunoblotting analysis; assay type: cell-based; conditions: dose 10-1000 nM
# T2 sequence (whole entry): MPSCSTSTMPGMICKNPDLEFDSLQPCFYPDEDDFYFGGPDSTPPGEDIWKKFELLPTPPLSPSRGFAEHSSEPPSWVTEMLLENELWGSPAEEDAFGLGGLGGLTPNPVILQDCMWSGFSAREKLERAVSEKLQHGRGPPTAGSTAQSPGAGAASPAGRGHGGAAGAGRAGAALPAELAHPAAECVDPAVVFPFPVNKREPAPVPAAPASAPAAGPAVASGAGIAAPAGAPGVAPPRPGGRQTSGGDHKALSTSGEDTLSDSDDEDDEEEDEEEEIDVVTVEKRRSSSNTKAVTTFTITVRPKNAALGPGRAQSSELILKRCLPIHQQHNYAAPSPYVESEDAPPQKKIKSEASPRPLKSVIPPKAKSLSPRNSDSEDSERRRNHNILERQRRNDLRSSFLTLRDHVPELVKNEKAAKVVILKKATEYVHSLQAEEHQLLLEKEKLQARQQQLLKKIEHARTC
# [5] = target: T1, Protein cereblon/Aurora kinase A (Homo sapiens); assay: PROTAC activity at AURKA/CRBN in human NGP cells assessed as increase in H2AX phosphorylation at 10 to 1000 nM measured for 24 hrs by immunoblotting analysis; assay type: cell-based; conditions: dose 10-1000 nM
# [6] = Growth inhibition of patient derived NB059 Neuroblastoma organoid assessed as reduction in viability incubated for 48 hrs by CellTiter Glo 3D assay; assay type: functional, tissue-based, Homo sapiens; conditions: in the assay text read “120 hrs” for “48 hrs”
# How it was run: (§3)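 Patient-derived organoids were dissociated to single cells with Accutase and seeded in NB organoid medium at 5000 (000GKX), 20000 (NB059), 5000 (NB067) or 3000 (NB139) cells/well. Compound was added after 24 h over a concentration range in triplicate, with DMSO matched. Incubation was 120 h at 37 °C and 5% CO2. Viability was read by CellTiter-Glo 3D, and absolute IC50 derived (n = 1).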
# [7] = Growth inhibition of patient derived NB139 Neuroblastoma organoid assessed as reduction in viability […] by CellTiter Glo 3D assay; assay type: functional, tissue-based; conditions: Homo sapiens; how it was run: as §3
# [8] = Growth inhibition of patient derived NB067 Neuroblastoma organoid assessed as reduction in viability […] by CellTiter Glo 3D assay; assay type: functional, tissue-based; conditions: Homo sapiens; how it was run: as §3
# [9] = target: T1, Protein cereblon/Aurora kinase A (Homo sapiens); assay: PROTAC activity at AURKA/CRBN in human NGP cells assessed as AURKA degradation at 10 to 1000 nM measured for 24 hrs by Western blot analysis relative to control; assay type: cell-based; conditions: dose 10-1000 nM
# How it was run: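 NGP cells were seeded at about 2×10^6 per flask, adhered for 48 h, and were then treated for 24 h with DMSO matched. Lysis was in RIPA with protease/phosphatase inhibitors. AURKA was quantified by capillary Simple Western with peak areas normalised to vinculin. Fold change is relative to DMSO (mean ± SD, n = 3).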
# T1 sequence (O14965 whole entry, looked up): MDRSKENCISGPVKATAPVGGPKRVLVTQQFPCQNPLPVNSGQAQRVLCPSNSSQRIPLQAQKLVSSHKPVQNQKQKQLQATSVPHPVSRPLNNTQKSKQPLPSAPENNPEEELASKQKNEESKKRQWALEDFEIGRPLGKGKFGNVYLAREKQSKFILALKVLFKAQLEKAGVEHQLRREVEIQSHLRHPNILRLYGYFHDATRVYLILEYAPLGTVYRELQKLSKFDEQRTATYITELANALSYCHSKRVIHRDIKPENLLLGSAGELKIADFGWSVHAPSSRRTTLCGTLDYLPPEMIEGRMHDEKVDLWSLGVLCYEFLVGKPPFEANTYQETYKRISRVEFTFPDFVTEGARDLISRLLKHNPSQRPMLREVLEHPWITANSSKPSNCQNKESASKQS
# T1 sequence (Q96SW2 whole entry, looked up): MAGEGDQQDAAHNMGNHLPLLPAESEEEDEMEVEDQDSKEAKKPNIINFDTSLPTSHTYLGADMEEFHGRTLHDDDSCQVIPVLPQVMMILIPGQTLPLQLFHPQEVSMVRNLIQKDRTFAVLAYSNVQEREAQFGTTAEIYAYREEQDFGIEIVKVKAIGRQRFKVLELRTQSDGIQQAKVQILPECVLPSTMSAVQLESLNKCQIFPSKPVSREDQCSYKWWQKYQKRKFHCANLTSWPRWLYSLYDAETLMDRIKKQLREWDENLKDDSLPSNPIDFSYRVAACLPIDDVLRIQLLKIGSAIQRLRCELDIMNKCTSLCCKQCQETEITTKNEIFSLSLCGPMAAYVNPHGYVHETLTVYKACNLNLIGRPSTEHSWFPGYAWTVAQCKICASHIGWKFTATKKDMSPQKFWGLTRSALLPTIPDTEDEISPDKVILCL
structure (smiles),measurement,setting,value
O=C1CCC(N2C(=O)c3cccc(OCCOCCOCCOCCNC(=O)[C@]4(Cc5cccc(Nc6nccs6)n5)CC[C@@H](Oc5cccc(Cl)c5F)CC4)c3C2=O)C(=O)N1 (stereo partly specified),Activity,[1],Active
same,Emax,SK-N-AS,45%
same,Emax,IMR-32,14.1%
same,Activity,NGP [2],Active
same,Activity,NGP [3],Active
same,Activity,[4],Dose-Dependent Effect
same,Activity,[5],Active
same,IC50,[6],Not Active
same,IC50,[7],131 nM
same,IC50,[8],26.4 nM
same,Emax,[9],85%
